Assay results published in ChEMBL document CHEMBL4145619, “Computer-Assisted Discovery of Retinoid X Receptor Modulating Natural Products and Isofunctional Mimetics” (J Med Chem, 2018).
Activity calls are given as the source filed them. No cut-off for these calls is given here.

Columns and labels:
Assay type in all cases: cell-based
[1] = target: T1, Retinoic acid receptor RXR-beta (Homo sapiens) (UniProt P28702); assay: Transactivation of human Gal4-fused RXRbeta LBD expressed in HEK293T cells after 12 to 14 hrs by dual-glo luciferase assay relative to bexarotene
T1 sequence (whole entry): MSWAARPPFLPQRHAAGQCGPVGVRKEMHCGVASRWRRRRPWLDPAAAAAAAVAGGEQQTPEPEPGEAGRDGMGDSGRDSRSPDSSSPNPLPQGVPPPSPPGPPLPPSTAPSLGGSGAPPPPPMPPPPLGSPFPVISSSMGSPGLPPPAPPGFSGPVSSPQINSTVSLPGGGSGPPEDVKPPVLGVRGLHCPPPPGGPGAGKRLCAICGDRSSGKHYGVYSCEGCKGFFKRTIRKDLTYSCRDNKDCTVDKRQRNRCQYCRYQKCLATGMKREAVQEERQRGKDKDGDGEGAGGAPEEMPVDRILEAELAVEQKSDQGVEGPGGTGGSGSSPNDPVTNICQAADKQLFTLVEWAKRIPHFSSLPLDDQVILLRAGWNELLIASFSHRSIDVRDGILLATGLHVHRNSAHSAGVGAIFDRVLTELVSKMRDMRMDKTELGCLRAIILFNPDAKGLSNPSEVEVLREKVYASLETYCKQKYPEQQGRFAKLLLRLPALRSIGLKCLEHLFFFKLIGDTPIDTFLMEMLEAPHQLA

[2] = target: T2, Retinoic acid receptor RXR-gamma (Homo sapiens) (UniProt P48443); assay: Transactivation of human Gal4-fused RXRgamma LBD expressed in HEK293T cells after 12 to 14 hrs by dual-glo luciferase assay relative to bexarotene
T2 sequence (whole entry): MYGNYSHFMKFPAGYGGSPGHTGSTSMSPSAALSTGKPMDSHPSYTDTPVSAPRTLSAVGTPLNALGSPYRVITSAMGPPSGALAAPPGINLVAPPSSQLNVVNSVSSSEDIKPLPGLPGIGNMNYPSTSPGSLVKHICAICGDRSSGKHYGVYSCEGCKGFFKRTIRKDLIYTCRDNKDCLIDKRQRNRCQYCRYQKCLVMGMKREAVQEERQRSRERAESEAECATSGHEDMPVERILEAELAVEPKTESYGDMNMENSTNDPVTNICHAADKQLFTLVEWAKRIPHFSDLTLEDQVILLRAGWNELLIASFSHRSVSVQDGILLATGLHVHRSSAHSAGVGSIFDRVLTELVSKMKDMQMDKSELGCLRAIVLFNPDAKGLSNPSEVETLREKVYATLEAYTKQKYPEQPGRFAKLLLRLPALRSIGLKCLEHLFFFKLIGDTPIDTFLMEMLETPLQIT

[3] = target: T3, Retinoic acid receptor beta (Homo sapiens) (UniProt P10826); assay: Transactivation of human Gal4-fused RARbeta LBD expressed in HEK293T cells at 30 uM after 12 to 14 hrs by dual-glo luciferase assay
T3 sequence (whole entry): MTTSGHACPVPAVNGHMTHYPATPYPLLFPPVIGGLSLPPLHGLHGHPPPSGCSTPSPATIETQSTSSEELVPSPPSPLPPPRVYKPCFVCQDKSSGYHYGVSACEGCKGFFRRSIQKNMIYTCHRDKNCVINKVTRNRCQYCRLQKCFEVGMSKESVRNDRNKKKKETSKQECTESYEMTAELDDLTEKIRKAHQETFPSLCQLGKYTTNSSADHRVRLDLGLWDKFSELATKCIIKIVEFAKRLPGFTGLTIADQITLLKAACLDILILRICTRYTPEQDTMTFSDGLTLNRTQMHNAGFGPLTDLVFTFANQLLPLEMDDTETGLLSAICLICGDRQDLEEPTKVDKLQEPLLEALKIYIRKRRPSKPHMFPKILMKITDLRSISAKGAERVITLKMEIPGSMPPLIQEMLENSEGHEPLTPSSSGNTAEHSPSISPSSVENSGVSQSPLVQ
Outline: (§1)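 Single-concentration selectivity profiling in Gal4-hybrid reporter gene assays in HEK293T cells. Each nuclear receptor construct (RAR, PPAR, LXR, FXR, CAR, VDR, PXR, RXR) was tested at 30 μM.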

[4] = target: T4, Retinoic acid receptor gamma (Homo sapiens) (UniProt P13631); assay: Transactivation of human Gal4-fused RARgamma LBD expressed in HEK293T cells at 30 uM after 12 to 14 hrs by dual-glo luciferase assay; outline: as §1
T4 sequence (whole entry): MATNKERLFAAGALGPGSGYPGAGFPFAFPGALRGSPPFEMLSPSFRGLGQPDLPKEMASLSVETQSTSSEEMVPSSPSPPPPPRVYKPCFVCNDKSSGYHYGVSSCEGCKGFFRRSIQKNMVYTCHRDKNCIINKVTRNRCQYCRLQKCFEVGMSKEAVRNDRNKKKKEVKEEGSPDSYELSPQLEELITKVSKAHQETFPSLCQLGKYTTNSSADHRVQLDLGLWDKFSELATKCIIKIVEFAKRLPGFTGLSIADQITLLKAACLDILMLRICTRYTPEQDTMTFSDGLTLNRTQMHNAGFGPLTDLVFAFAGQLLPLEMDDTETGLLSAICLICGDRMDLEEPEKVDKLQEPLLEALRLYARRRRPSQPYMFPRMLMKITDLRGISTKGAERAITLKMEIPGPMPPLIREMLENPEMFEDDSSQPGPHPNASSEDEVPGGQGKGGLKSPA

[5] = target: T5, Nuclear receptor subfamily 1 group I member 2 (Homo sapiens, UniProt O75469); assay: Transactivation of human Gal4-fused PXR LBD expressed in HEK293T cells at 30 uM after 12 to 14 hrs by dual-glo luciferase assay; outline: as §1
T5 sequence (O75469 whole entry): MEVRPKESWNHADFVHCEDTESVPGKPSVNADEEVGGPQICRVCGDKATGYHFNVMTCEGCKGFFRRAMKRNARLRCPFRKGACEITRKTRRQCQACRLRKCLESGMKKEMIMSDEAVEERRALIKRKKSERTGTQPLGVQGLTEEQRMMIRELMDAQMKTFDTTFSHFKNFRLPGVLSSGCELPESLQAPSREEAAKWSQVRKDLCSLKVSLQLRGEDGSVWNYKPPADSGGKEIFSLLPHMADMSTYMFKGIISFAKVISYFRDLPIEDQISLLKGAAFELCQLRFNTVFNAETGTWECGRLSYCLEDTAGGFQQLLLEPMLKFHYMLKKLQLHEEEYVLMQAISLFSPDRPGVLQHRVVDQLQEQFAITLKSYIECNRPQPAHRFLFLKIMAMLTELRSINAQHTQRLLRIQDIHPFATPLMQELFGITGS

HepG2 = assay: Cytotoxicity against human HepG2 cells assessed as reduction in cell viability up to 100 uM after 48 hrs by WST1 assay; settings: hepg2, 48 h
[6] = target: Retinoid X receptor (Homo sapiens) (UniProt P28702+P48443+P19793); assay: Transactivation of RXR in human HepG2 cells assessed as induction of apoE mRNA expression at 30 uM after 8 hrs by qRT-PCR analysis
Retinoid X receptor (Homo sapiens), sequence (P19793 whole entry, looked up, one chain of several): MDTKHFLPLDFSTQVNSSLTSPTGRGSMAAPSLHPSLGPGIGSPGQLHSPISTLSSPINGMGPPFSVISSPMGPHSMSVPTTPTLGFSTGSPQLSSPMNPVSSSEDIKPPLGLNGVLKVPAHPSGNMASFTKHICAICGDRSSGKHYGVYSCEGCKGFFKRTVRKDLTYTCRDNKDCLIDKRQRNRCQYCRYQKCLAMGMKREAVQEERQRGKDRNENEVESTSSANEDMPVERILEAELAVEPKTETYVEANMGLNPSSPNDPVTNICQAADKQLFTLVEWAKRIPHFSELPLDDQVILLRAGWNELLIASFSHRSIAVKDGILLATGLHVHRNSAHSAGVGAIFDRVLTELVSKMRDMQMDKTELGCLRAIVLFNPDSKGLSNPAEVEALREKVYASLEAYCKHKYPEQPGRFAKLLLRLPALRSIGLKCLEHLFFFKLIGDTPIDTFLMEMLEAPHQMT
Outline: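 HepG2 cells were treated and ABCA1 or ApoE mRNA levels measured. Results are given as mean fold induction versus 0.1% DMSO vehicle ± SEM, n = 3. Significance was set at p < 0.05, 0.01 or 0.001.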

CC1=C2[C@H](/C=C(\C)C(=O)O)CC[C@@H](C)[C@H]2CC1 [VALERENIC ACID]
fold change (FC) [1]: 69
fold change (FC) [2]: 4
Activity [3]: inactive
Activity [4]: inactive
Activity [5]: Not Active
Activity (HepG2): Non-Toxic
Activity [6]: Active
